Laboratory results published in ChEMBL document CHEMBL1122426, “Radioiodine-labeled N,N-dimethyl-N'-(2-hydroxy-3-alkyl-5-iodobenzyl)-1,3-propanediamines for brain perfusion imaging” (J Med Chem, 1983).

Key:
[1] = test system: Rattus norvegicus; experiment: Biodistribution of I-125 labeled compound in rat blood, 1 hr after intravenous injection. value expressed in average % dose per organ; assay type: ADME, organism-based; settings: in vivo
[2] = test system: Rattus norvegicus; experiment: Biodistribution of I-125 labeled compound in rat blood, 2 min after intravenous injection. value expressed in average % dose per organ; assay type: ADME, organism-based; settings: in vivo
[3] = test system: Rattus norvegicus; experiment: Biodistribution of I-125 labeled compound in rat brain, 1 hr after intravenous injection. value expressed in average % dose per organ; assay type: ADME, organism-based; settings: in vivo
[4] = test system: Rattus norvegicus; experiment: Biodistribution of I-125 labeled compound in rat brain to blood ratio, 2 min after intravenous injection. value expressed in % dose per gram ratio; assay type: ADME, organism-based
Summary of the method: (§1)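 Rats given I-125 diamine iv; tissue activity at 2 min or 1 h compared with diluted injected-dose aliquots. % dose per gram approximated as % dose per organ divided by mean organ weight (brain 1.65 g; blood 18 g). Ratio taken from the per-gram values.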

[5] = test system: Rattus norvegicus; experiment: Biodistribution of I-125 labeled compound in rat liver, 1 hr after intravenous injection. value expressed in average % dose per organ; assay type: ADME, organism-based; settings: in vivo
[6] = test system: Rattus norvegicus; experiment: Biodistribution of I-125 labeled compound in rat liver, 2 min after intravenous injection. value expressed in average % dose per organ; assay type: ADME, organism-based; settings: in vivo
[7] = test system: Rattus norvegicus; experiment: Biodistribution of I-125 labeled compound in rat lungs, 1 hr after intravenous injection. value expressed in average % dose per organ; assay type: ADME, organism-based, Lung; settings: in vivo
[8] = test system: Rattus norvegicus; experiment: Biodistribution of I-125 labeled compound in rat thyroid, 2 min after intravenous injection. value expressed in average % dose per organ; assay type: ADME, organism-based, Thyroid gland; settings: in vivo
[9] = test system: Rattus norvegicus; experiment: Biodistribution of I-125 labeled compound in rat brain, 2 min after intravenous injection. value expressed in average % dose per organ; assay type: ADME, organism-based; settings: in vivo
[10] = test system: Rattus norvegicus; experiment: Biodistribution of I-125 labeled compound in rat heart, 1 hr after intravenous injection. value expressed in average % dose per organ; assay type: ADME, organism-based; settings: in vivo
[11] = species: Rattus norvegicus; experiment: Distribution coefficient at pH 7.0 in rat; assay type: ADME, organism-based
Summary of the method: (§2)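 Octanol/buffer partition: I-125 labeled diamine mixed with 3 g each of 1-octanol and 0.1 M phosphate buffer at pH 7.0 or 7.4, vortexed 3× 1 min, centrifuged 5 min. Two 0.5 g samples of each layer counted. Value is cpm/g octanol over cpm/g buffer, usually repeated three times.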

[12] = species: Rattus norvegicus; experiment: Distribution coefficient at pH 7.4 in rat; assay type: ADME, organism-based; summary of the method: as §2
[13] = test system: Rattus norvegicus; experiment: Biodistribution of I-125 labeled compound in rat thyroid, 1 hr after intravenous injection. value expressed in average % dose per organ; assay type: ADME, organism-based, Thyroid gland; settings: in vivo
[14] = The protein binding ability of compound was expressed in Percent free; assay type: ADME; settings: read-out: % free
Summary of the method: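 Binding to pooled human serum was measured by equilibrium dialysis. 0.4 mL serum and 0.4 mL 0.15 M phosphate buffer, pH 7.4, were separated by a membrane, and 0.025 μCi radiolabeled diamine was added on the buffer side. Cells were rotated at 37 °C for 18 h, and aliquots from both sides were weighed and counted. % free = buffer/serum radioactivity concentration ratio × 100. The membrane was also counted.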

[15] = test system: Rattus norvegicus; experiment: Biodistribution of I-125 labeled compound in rat lungs, 2 min after intravenous injection. value expressed in average % dose per organ; assay type: ADME, organism-based, Lung; settings: in vivo
[16] = test system: Rattus norvegicus; experiment: Biodistribution of I-125 labeled compound in rat muscle, 1 hr after intravenous injection. value expressed in average % dose per organ; assay type: ADME, organism-based, Muscle tissue; settings: in vivo
[17] = test system: Rattus norvegicus; experiment: Biodistribution of I-125 labeled compound in rat muscle, 2 min after intravenous injection. value expressed in average % dose per organ; assay type: ADME, organism-based, Muscle tissue; settings: in vivo
[18] = test system: Rattus norvegicus; experiment: Biodistribution of I-125 labeled compound in rat heart, 2 min after intravenous injection. value expressed in average % dose per organ; assay type: ADME, organism-based; settings: in vivo
[19] = test system: Rattus norvegicus; experiment: Biodistribution of I-125 labeled compound in rat brain to blood ratio, 1 hr after intravenous injection. value expressed in % dose per gram ratio; assay type: ADME, organism-based; summary of the method: as §1
[20] = test system: Rattus norvegicus; experiment: Biodistribution of I-125 labeled compound in rat lungs, 1 hr after intravenous injection. value expressed in average % dose per organ; value may range from 11.5 to 26.1; assay type: ADME, organism-based, Lung; settings: in vivo
[21] = test system: Rattus norvegicus; experiment: Biodistribution of I-125 labeled compound in rat blood, 1 hr after intravenous injection. value expressed in average % dose per organ; value may range from 0.99 to 1.37; assay type: ADME, organism-based; settings: in vivo
[22] = test system: Rattus norvegicus; experiment: Biodistribution of I-125 labeled compound in rat heart, 2 min after intravenous injection. value expressed in average % dose per organ; value may range from 2.20 to 3.07; assay type: ADME, organism-based; settings: in vivo
[23] = test system: Rattus norvegicus; experiment: Biodistribution of I-125 labeled compound in rat brain, 1 hr after intravenous injection. value expressed in average % dose per organ; value may range from 1.51 to 2.17; assay type: ADME, organism-based; settings: in vivo
[24] = test system: Rattus norvegicus; experiment: Biodistribution of I-125 labeled compound in rat brain, 2 min after intravenous injection. value expressed in average % dose per organ; value may range from 1.45 to 1.89; assay type: ADME, organism-based; settings: in vivo
[25] = test system: Rattus norvegicus; experiment: Biodistribution of I-125 labeled compound in rat blood, 2 min after intravenous injection. value expressed in average % dose per organ; value may range from 2.74 to 5.33; assay type: ADME, organism-based; settings: in vivo
[26] = test system: Rattus norvegicus; experiment: Biodistribution of I-125 labeled compound in rat liver, 1 hr after intravenous injection. value expressed in average % dose per organ; value may range from 7.32 to 10.1; assay type: ADME, organism-based; settings: in vivo
[27] = test system: Rattus norvegicus; experiment: Biodistribution of I-125 labeled compound in rat liver, 2 min after intravenous injection. value expressed in average % dose per organ; value may range from 6.36 to 14.2; assay type: ADME, organism-based; settings: in vivo
[28] = test system: Rattus norvegicus; experiment: Biodistribution of I-125 labeled compound in rat thyroid, 2 min after intravenous injection. value expressed in average % dose per organ; value may range from 0.15 to 0.25; assay type: ADME, organism-based, Thyroid gland; settings: in vivo
[29] = test system: Rattus norvegicus; experiment: Biodistribution of I-125 labeled compound in rat heart, 1 hr after intravenous injection. value expressed in average % dose per organ; value may range from 1.12 to 1.86; assay type: ADME, organism-based; settings: in vivo
[30] = test system: Rattus norvegicus; experiment: Biodistribution of I-125 labeled compound in rat thyroid, 1 hr after intravenous injection. value expressed in average % dose per organ; value may range from 0.16 to 0.26; assay type: ADME, organism-based, Thyroid gland; settings: in vivo
[31] = test system: Rattus norvegicus; experiment: Biodistribution of I-125 labeled compound in rat lungs, 2 min after intravenous injection. value expressed in average % dose per organ; value may range from 24.6 to 42.2; assay type: ADME, organism-based, Lung; settings: in vivo
[32] = test system: Rattus norvegicus; experiment: Biodistribution of I-125 labeled compound in rat muscle, 1 hr after intravenous injection. value expressed in average % dose per organ; value may range from 11.3 to 17.1; assay type: ADME, organism-based, Muscle tissue; settings: in vivo
[33] = test system: Rattus norvegicus; experiment: Biodistribution of I-125 labeled compound in rat muscle, 2 min after intravenous injection. value expressed in average % dose per organ; value may range from 4.59 to 12.0; assay type: ADME, organism-based, Muscle tissue; settings: in vivo
[34] = test system: Rattus norvegicus; experiment: Biodistribution of I-125 labeled compound in rat blood, 1 hr after intravenous injection. value expressed in average % dose per organ; value may range from 1.64 to 1.91; assay type: ADME, organism-based; settings: in vivo
[35] = test system: Rattus norvegicus; experiment: Biodistribution of I-125 labeled compound in rat blood, 2 min after intravenous injection. value expressed in average % dose per organ; value may range from 3.95 to 6.09; assay type: ADME, organism-based; settings: in vivo
[36] = test system: Rattus norvegicus; experiment: Biodistribution of I-125 labeled compound in rat heart, 2 min after intravenous injection. value expressed in average % dose per organ; value may range from 2.13 to 2.96; assay type: ADME, organism-based; settings: in vivo
[37] = test system: Rattus norvegicus; experiment: Biodistribution of I-125 labeled compound in rat liver, 1 hr after intravenous injection. value expressed in average % dose per organ; value may range from 11.0 to 13.4; assay type: ADME, organism-based; settings: in vivo
[38] = test system: Rattus norvegicus; experiment: Biodistribution of I-125 labeled compound in rat brain, 1 hr after intravenous injection. value expressed in average % dose per organ; value may range from 0.95 to 1.00; assay type: ADME, organism-based; settings: in vivo
[39] = test system: Rattus norvegicus; experiment: Biodistribution of I-125 labeled compound in rat liver, 2 min after intravenous injection. value expressed in average % dose per organ; value may range from 12.3 to 15.0; assay type: ADME, organism-based; settings: in vivo
[40] = test system: Rattus norvegicus; experiment: Biodistribution of I-125 labeled compound in rat thyroid, 1 hr after intravenous injection. value expressed in average% dose per organ; value may range from 0.19 to 0.25; assay type: ADME, organism-based, Thyroid gland; settings: in vivo
[41] = test system: Rattus norvegicus; experiment: Biodistribution of I-125 labeled compound in rat thyroid, 2 min after intravenous injection. value expressed in average % dose per organ; value may range from 0.13 to 0.19; assay type: ADME, organism-based, Thyroid gland; settings: in vivo
[42] = test system: Rattus norvegicus; experiment: Biodistribution of I-125 labeled compound in rat brain, 2 min after intravenous injection. value expressed in average% dose per organ; value may range from 0.85 to 1.01; assay type: ADME, organism-based; settings: in vivo
[43] = test system: Rattus norvegicus; experiment: Biodistribution of I-125 labeled compound in rat heart, 1 hr after intravenous injection. value expressed in average % dose per organ; value may range from 2.29 to 2.35; assay type: ADME, organism-based; settings: in vivo
[44] = test system: Rattus norvegicus; experiment: Biodistribution of I-125 labeled compound in rat […] ratio, 1 hr after intravenous injection. value expressed in % dose per gram ratio; assay type: ADME, organism-based; settings: in vivo
[45] = test system: Rattus norvegicus; experiment: Biodistribution of I-125 labeled compound in rat lungs, 1 hr after intravenous injection. value expressed in average % dose per organ; value may range from 15.1 to 17.1; assay type: ADME, organism-based, Lung; settings: in vivo
[46] = test system: Rattus norvegicus; experiment: Biodistribution of I-125 labeled compound in rat lungs, 2 min after intravenous injection. value expressed in average % dose per organ; value may range from 31.6 to 34.0; assay type: ADME, organism-based, Lung; settings: in vivo
[47] = test system: Rattus norvegicus; experiment: Biodistribution of I-125 labeled compound in rat muscle, 1 hr after intravenous injection. value expressed in average % dose per organ; value may range from 11.0 to 15. 8; assay type: ADME, organism-based, Muscle tissue; settings: in vivo
[48] = test system: Rattus norvegicus; experiment: Biodistribution of I-125 labeled compound in rat muscle, 2 min after intravenous injection. value expressed in average % dose per organ; value may range from 5.95 to 6.51; assay type: ADME, organism-based, Muscle tissue; settings: in vivo

CN(C)CCCNCc1cc(I)cc(C(C)(C)C)c1O
Average dose per organ [1]: 2.79% | Average dose per organ [2]: 4.16% | Average dose per organ [3]: 1.67% | Ratio [4]: 4.31% | Average dose per organ [5]: 7.38% | Average dose per organ [6]: 11.7% | Average dose per organ [7]: 15.4% | Average dose per organ [8]: 0.17% | Average dose per organ [9]: 1.67% | Average dose per organ [10]: 1.33% | Distribution coefficient [11]: 522 | Distribution coefficient [12]: 1390 | Average dose per organ [13]: 0.2% | fraction unbound [14]: 0.0607 | Average dose per organ [15]: 28.2% | Average dose per organ [16]: 14.1% | Average dose per organ [17]: 6.44% | Average dose per organ [18]: 3.16% | Ratio [19]: 6.43%

CCCc1cc(I)cc(CNCCCN(C)C)c1O
Average dose per organ [20]: 16.1% | Average dose per organ [21]: 1.15% | Ratio [4]: 4.49% | Average dose per organ [22]: 2.67% | Average dose per organ [23]: 1.79% | Average dose per organ [24]: 1.71% | Average dose per organ [25]: 4.09% | Average dose per organ [26]: 8.01% | Average dose per organ [27]: 9.54% | Average dose per organ [28]: 0.17% | Average dose per organ [29]: 1.49% | Distribution coefficient [11]: 44.8 | Distribution coefficient [12]: 176 | Average dose per organ [30]: 0.21% | fraction unbound [14]: 0.159 | Average dose per organ [31]: 33% | Average dose per organ [32]: 14.6% | Average dose per organ [33]: 7.44% | Ratio [19]: 16.7%

CN(C)CCCNCc1cc(I)cc(C2CCCCC2)c1O
Average dose per organ [34]: 1.74% | Average dose per organ [35]: 5.3% | Ratio [4]: 1.91% | Average dose per organ [36]: 2.51% | Average dose per organ [37]: 12.4% | Average dose per organ [38]: 0.97% | Average dose per organ [39]: 13.8% | Average dose per organ [40]: 0.22% | Average dose per organ [41]: 0.16% | Average dose per organ [42]: 0.94% | Average dose per organ [43]: 2.33% | Distribution coefficient [11]: 260 | Distribution coefficient [12]: 468 | fraction unbound [14]: 0.0517 | Ratio [44]: 5.99% | Average dose per organ [45]: 16.3% | Average dose per organ [46]: 33% | Average dose per organ [47]: 13.4% | Average dose per organ [48]: 6.17%
